The full list was thinned out, with hits kept by preference.
HCT116 PTEN-null: suppresses growth of cells with PTEN deletion. HCT116 PTEN-null viability, CellTiter-Glo, 60 h; active compounds read low. viability, % at 10 µM. hit rate 1.2% among 140,000. AID 827;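 active = viability at or below a set limit, 4 SD under the median of all tested compounds, cut at about 3.7% in these data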;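 also: PTEN knockout HCT116 line with beta catenin targeted HCT116 as companion control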
bCat KO growth: beta-catenin-lacking colon tumor cell growth suppression; HCT116 beta-catenin knockout viability, CellTiter-Glo, 60 h; active compounds read low; hit rate 1.5% among 140,000; viability, % at 10 µM;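 active = viability at or under a set limit, the compound median less 4 SD, cut at about 6% in these data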;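 also: 0% = Hyamine 1622 control at 20 µM and 100% = untreated cell control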
HUVEC inhibit: blocks proliferation of human endothelial cells; HUVEC proliferation, CellTiter-Glo luminescence, 72 h; active compounds read low; viability, % at 10 µM (by protocol); hit rate 1.1% among 86,000; AID 648;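 active = viability at or below 30%; inactive = viability above 30%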;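 also: 100% = median luminescence of DMSO-only cell control wells on each plate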
Fibroblast inh: blocks proliferation of human lung fibroblasts; LL 47 human lung fibroblast viability, ATP luminescence; active compounds read low; viability, % at 10 µM; hit rate 1.1% among 85,000;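 active = viability at or below 50% in the single dose screen; inactive = viability above 50%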;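 also: compound exposure lasted 72 h before the ATP readout; 100% = median luminescence of untreated cell-only wells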
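Material: human lung fibroblast line LL 47, low passage; Evaluation: viability percentage against median untreated-cell control; Buffer or medium: 15% FBS in IMEM; Incubation: 72 h compound exposure at 37 °C after overnight plating; Dosing: 0.1% DMSO in all compound wells; Measured by: CellTiter-Glo luminescence.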
H69AR growth 86K: blocks growth of human H69AR lung tumor cells; H69AR lung tumor viability, ATP luminescence, 72 h; active compounds read low; viability, % at 10 µM; hit rate 6% among 85,000;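 active = viability at or below 40%; inactive = viability above 40%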;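 also: multidrug resistant small cell line overexpressing MRP-1 efflux transporter; 100% = mean luminescence of untreated control wells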
Active calls of the source: *; . = no result shown.

SMILES	HCT116 PTEN-null	bCat KO growth	HUVEC inhibit	Fibroblast inh	H69AR growth 86K
Cc1ccc(S(=O)(=O)N(C)C)cc1NC(=O)CSc1ncc(C(F)(F)F)cc1Cl	90.8	1.3*	.	.	.
CC(C)CNc1nnnc2c1sc1nc(N3CCOCC3)c3c(c12)CC(C)(C)SC3	40.9	45.1	.	.	.
Cc1ccc(C2CC(C(F)(F)F)n3ncc(C(N)=O)c3N2)cc1 (configuration not stated)	93.3	102.5	87.2	102.7	86.7
CCCCOC(=O)Nc1ccccc1C(N)=O	97.6	85.8	84.2	92.2	86.8
CCc1ccc(N2CC(C(=O)OCC(=O)Nc3cc(C)on3)CC2=O)cc1 (configuration not stated)	105.8	106.9	103.9	.	36.6*
Cc1ccc2[nH]c3c(c2c1)CCCC3=O	91.8	91.8	27.2*	87.4	89.1
COc1ccc(CCN2C(=O)c3[nH]nc(-c4ccccc4O)c3C2c2ccccc2)cc1OC (configuration not stated)	27.2	23.5	78.5	89.7	39.0*
Cc1ccccc1CSc1nccn1-c1ccccc1	90.9	83.2	.	.	.
COCCNC(=O)C(c1ccc(C)o1)N(C(=O)c1snc(C(N)=O)c1N)c1cc(C)cc(C)c1 (configuration not stated)	46.0	62.3	91.2	97.2	70.4
COc1ccc(NC(=O)C(NC(=O)c2ccc(=O)[nH]c2)c2ccc(OC)cc2)cc1 (configuration not stated)	108.0	100.0	.	.	.
CCOc1ccc(S(=O)(=O)Nc2cccc(OC)c2)cc1	70.7	73.8	87.6	94.8	37.7*
Cc1ccc(O)c(NC(=O)CCC2CCCCC2)c1	86.9	98.0	93.3	102.3	27.1*
COc1ccc(OC)c(NC(=S)N2CCC(C(O)(c3ccccc3)c3ccccc3)CC2)c1	76.1	71.3	.	.	.
CCOC(=O)C(C)(C)N(Cc1cccc(C)c1)S(=O)(=O)c1ccc(Cl)c([N+](=O)[O-])c1	3.3*	1.7*	.	.	.
CC(=O)CC(=O)Nc1ccc(Nc2ccccc2)cc1	88.7	90.8	.	.	.
Cc1ccc(C(=O)Nc2ccc(Br)cc2)cc1S(=O)(=O)Nc1ccccn1	54.3	66.0	.	.	.
COc1ccccc1-n1c(N)c(C(=O)NCC2CCCO2)c2nc3ccccc3nc21 (configuration not stated)	67.6	70.7	64.7	80.2	53.2
CC1(C)Cc2c(c(N3CCOCC3)nc3sc4c(NN)ncnc4c23)CS1	3.8	2.8*	6.3*	17.3*	46.2
COc1ccc(-c2nnc(Nc3nc4c(OC)cccc4s3)o2)cc1	8.2	6.7	2.9*	91.8	61.8
CC1=C(C(=O)OC(C)C)C(c2cncc(-c3ccc(F)cc3)c2)C(C#N)=C(N)O1 (configuration not stated)	76.2	91.3	.	.	.
CC(C)=NN/C(N)=N/C(=S)Nc1ccc(C)cc1	99.4	88.5	.	.	.
CC(C)(C)NC(=O)CSc1nc2ccc(NC(=O)CSc3nnc(N)s3)cc2s1	74.2	71.0	.	.	.
O=C(c1ccc(F)cc1F)N1CCN(c2ncccn2)CC1	102.5	109.9	92.8	103.7	100.2
Clc1cccc(-c2cc3nc4c(c(N5CCNCC5)n3n2)CCCC4)c1	1.0*	1.5*	1.1*	1.9*	1.9*
c1ccc(Nc2cccc(Nc3ccccc3)c2)cc1	77.1	80.9	.	.	.
SMILES	HCT116 PTEN-null	bCat KO growth	HUVEC inhibit	Fibroblast inh	H69AR growth 86K
Cc1oc2cc3c(C(=O)OCCN(C)C)c(C)oc3cc2c1C(=O)OCCN(C)C	.	.	75.2	88.7	109.2
O=C(c1ccc2c(c1)N(Cc1ccccc1)C(=O)c1ccccc1S2)N1CCCC1	83.1	86.7	102.4	96.4	29.1*
CCOC(=O)N1CCC(NC(=O)CNS(=O)(=O)c2ccc(Br)s2)CC1	81.1	86.3	73.8	89.7	23.1*
CN(C)c1ccc(C(=O)c2ccc(N(C)C)c3ccccc23)cc1	14.0	14.7	42.5	44.1*	35.8*
Cc1ccc2c(Cl)cc(Cl)c(OCC(=O)NC(=O)NCc3ccco3)c2n1	86.8	85.7	83.0	92.9	30.1*
CCOC(=O)C1=C(c2ccccc2)N=c2s/c(=C\c3cccc(O)c3)c(=O)n2C1c1cccs1 (configuration not stated)	1.5*	1.5*	.	.	.
CCCOc1ccc(C(=O)NNC(=S)NC(=O)c2cc(-c3ccccc3)nc3ccccc23)cc1	80.5	62.7	.	.	.
CC(/C=C/C(=O)c1ccc(C)cc1)=C\c1ccccc1	75.6	75.0	.	.	.
Cc1ccc(C)c(N2CCN(C(=O)c3csc4ccccc34)CC2)c1	45.0	70.0	.	.	.
O=C(Nn1c(C2CCCCC2)nc2ccccc2c1=O)c1ccc([N+](=O)[O-])cc1Cl	92.8	98.8	.	.	.
N#Cc1ccc(-c2csc(NNC(=O)c3ccc(Br)cc3)n2)cc1	4.5	2.8*	.	.	.
Cc1ccc(NC(=O)CSc2nnc(-c3cccnc3)n2-c2ccc(C)cc2)cc1	88.8	91.3	78.8	98.0	26.5*
O=C(c1cc2c(s1)CCCC2)N1CCN(Cc2ccc3c(c2)OCO3)CC1	79.3	73.5	81.6	98.1	89.3
Cc1nc(Nc2ccc(F)cc2)[nH]c(=O)c1CCC(C)C	48.5	62.2	75.0	.	6.7*
COc1ccc(-c2nc(Cn3c(SCc4ccc(C)cc4)nc4ccncc43)c(C)o2)cc1OC	74.9	70.9	73.2	92.6	18.7*
COC(=O)C1=C(C)NC(C)=C(C(=O)OC)C1c1ccc2ccccc2n1	89.9	95.3	92.1	100.6	99.9
O=Cc1ccc(OC2OCCOC2Oc2ccc(C=O)cc2)cc1 (configuration not stated)	89.2	91.5	.	.	.
O=C(NCc1ccccc1Cl)c1ccccc1Oc1ccccc1	103.0	100.7	.	.	.
Cc1ccc(C(=O)/C=C\C(=O)c2ccc(C)cc2)cc1	1.8*	1.7*	.	.	.
CCOC(=O)CN(Cc1sccc1C)C(=O)Nc1ccc(OC)cc1OC	95.5	98.3	.	.	.
CCOc1cc(CNC2CCCC2)cc(Cl)c1OCc1ccc(F)cc1	0.9*	0.9*	.	.	.
COc1ccc(-n2cccc2C=O)cc1	98.8	95.6	.	.	.
CC(C)(C)NC(=O)c1cnn2c1NC(c1ccc(F)cc1)CC2C(F)(F)F (configuration not stated)	99.3	94.4	97.5	33.0*	67.4
O=C(/C=C/c1ccccc1)c1ccc2c3c(cccc13)CC2	1.8*	1.4*	.	.	.
Cc1cc(N2C(=O)C3C4CC(C(Br)C4Br)C3C2=O)no1 (configuration not stated)	97.0	97.7	.	.	.
COc1ccc(-c2nnnn2-c2ccccc2OC)cc1	42.1	43.5	72.0	82.4	21.6*
COc1ccccc1NC(=O)N(Cc1ccco1)Cc1cc2ccc(C)c(C)c2[nH]c1=O	24.1	16.6	59.1	55.0	17.4*
COc1ccc(CNCCC(c2ccc(F)cc2)c2ccc(OC)cc2)cc1 (configuration not stated)	9.3	1.9*	.	.	.
COC(=O)/C(=C/Nc1cccc2ccccc12)[N+](=O)[O-]	86.5	90.2	74.4	91.7	26.9*

Screening results (PubChem)
